In ChEMBL document CHEMBL3525900, “Pharmacokinetics, distribution, and metabolism of [14C]sunitinib in rats, monkeys, and humans” (Drug Metab Dispos, 2012):

Assays:
Homo sapiens [1] = assay: AUC (0 to infinity) in human plasma treated with [14C]sunitinib at 50 mg, po administered as single dose by LC/MS/MS analysis; type: ADME, organism-based; parameters: dose 50 mg, time infinity, route oral, dosed compound name [14C]Sunitinib; conditions: in vivo
Summary of the method: (§1)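 Open-label phase I study in 8 subjects given one 50 mg oral dose of [14C]sunitinib (100 µCi). Plasma total radioactivity was counted by scintillation on triplicate 0.25 mL aliquots. Sunitinib was quantified by LC-MS-MS. Noncompartmental analysis: Cmax read directly, terminal t½ = ln(2)/slope of the log-concentration regression, AUC by linear trapezoidal rule to the last detectable concentration.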

[2] = Drug excretion in urine of male Sprague-Dawley rat treated with [14C]sunitinib at 15 mg/kg, po administered as single dose by liquid scintillation counting; type: ADME, organism-based; parameters: dose 15 mg/kg, dosed compound name [14C]Sunitinib, route oral; conditions: in vivo
Summary of the method: (§2)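 Female and male rats given one oral gavage dose, 15 mg/kg free base equivalents (50 µCi/kg). Urine and feces collected on dry ice, protected from light, over 0-4, 4-8 and 8-24 h, then daily to 72 h. Urine aliquots counted by liquid scintillation; homogenized feces combusted in oxygen before counting. Counts 5 min, external quench correction.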

Cynomolgus monkey [3] = assay: Terminal half life in female cynomolgus monkey plasma treated with [14C]sunitinib at 6 mg/kg, po administered as single dose by LC/MS/MS analysis; type: ADME, organism-based, Macaca fascicularis; parameters: dose 6 mg/kg, dosed compound name [14C]Sunitinib, route oral; conditions: in vivo
[4] = Retention time of compound by LC/MS/MS analysis; type: physicochemical; parameters: dosed compound name [14C]Sunitinib
Rattus norvegicus [5] = assay: Cmax in female Sprague-Dawley rat plasma treated with [14C]sunitinib at 5 mg/kg, iv administered as single dose by LC/MS/MS analysis; type: ADME, organism-based; parameters: dose 5 mg/kg, dosed compound name [14C]Sunitinib, route intravenous; conditions: in vivo
Summary of the method: (§3)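 Single dose of [14C]sunitinib L-malate as free base, 50 µCi/kg. IV dose was 5 mg/kg by tail vein in 5 females. Oral dose was 15 mg/kg by gavage in 3 females and 3 males. Total radioactivity was by scintillation counting. […] Cmax was read from raw data, t½ by log-linear regression, AUC by linear trapezoidal rule.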

[6] = Drug excretion in urine of human treated with [14C]sunitinib at 50 mg, po administered as single dose by liquid scintillation counting; conditions: in vivo
Rattus norvegicus [7] = assay: AUC (0 to infinity) in female Sprague-Dawley rat plasma treated with [14C]sunitinib at 15 mg/kg, po administered as single dose by LC/MS/MS analysis; type: ADME, organism-based; parameters: time infinity, dose 15 mg/kg, dosed compound name [14C]Sunitinib, route oral; conditions: in vivo; summary of the method: as §3
Rattus norvegicus [8] = assay: Apparent terminal half life in female Sprague-Dawley rat plasma treated with [14C]sunitinib at 15 mg/kg, po administered as single dose by LC/MS/MS analysis; type: ADME, organism-based; parameters: dose 15 mg/kg, dosed compound name [14C]Sunitinib, route oral; conditions: in vivo; summary of the method: as §3
Cynomolgus monkey [9] = assay: Tmax in female cynomolgus monkey plasma treated with [14C]sunitinib at 6 mg/kg, po administered as single dose by LC/MS/MS analysis; type: ADME, organism-based, Macaca fascicularis; parameters: dose 6 mg/kg, dosed compound name [14C]Sunitinib, route oral; conditions: in vivo
[10] = Drug excretion in feces of male Sprague-Dawley rat treated with [14C]sunitinib at 15 mg/kg, po administered as single dose by liquid scintillation counting; type: ADME, organism-based; parameters: dose 15 mg/kg, dosed compound name [14C]Sunitinib, route oral; conditions: in vivo; summary of the method: as §2
Rattus norvegicus [11] = assay: AUC (0 to infinity) in female Sprague-Dawley rat plasma treated with [14C]sunitinib at 5 mg/kg, iv administered as single dose by LC/MS/MS analysis; type: ADME, organism-based; parameters: time infinity, dose 5 mg/kg, dosed compound name [14C]Sunitinib, route intravenous; conditions: in vivo; summary of the method: as §3
Rattus norvegicus [12] = assay: Tmax in female Sprague-Dawley rat plasma treated with [14C]sunitinib at 15 mg/kg, po administered as single dose by LC/MS/MS analysis; type: ADME, organism-based; parameters: dose 15 mg/kg, dosed compound name [14C]Sunitinib, route oral; conditions: in vivo
Rattus norvegicus [13] = assay: Tmax in female Sprague-Dawley rat plasma treated with [14C]sunitinib at 5 mg/kg, iv administered as single dose by LC/MS/MS analysis; type: ADME, organism-based; parameters: dose 5 mg/kg, dosed compound name [14C]Sunitinib, route intravenous; conditions: in vivo
Rattus norvegicus [14] = assay: Apparent terminal half life in female Sprague-Dawley rat plasma treated with [14C]sunitinib at 5 mg/kg, iv administered as single dose by LC/MS/MS analysis; type: ADME, organism-based; parameters: dose 5 mg/kg, dosed compound name [14C]Sunitinib, route intravenous; conditions: in vivo; summary of the method: as §3
[15] = Drug excretion in urine of female Sprague-Dawley rat treated with [14C]sunitinib at 15 mg/kg, po administered as single dose by liquid scintillation counting; type: ADME, organism-based; parameters: dose 15 mg/kg, dosed compound name [14C]Sunitinib, route oral; conditions: in vivo; summary of the method: as §2
[16] = Drug excretion in urine of female cynomolgus monkey treated with [14C]sunitinib at 6 mg/kg, po administered as single dose by liquid scintillation counting; type: ADME, organism-based, Macaca fascicularis; parameters: dose 6 mg/kg, dosed compound name [14C]Sunitinib, route oral; conditions: in vivo
Summary of the method: (§4)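 Cynomolgus monkeys given one oral gavage dose of [14C]sunitinib L-malate, 6 mg/kg (37 µCi/kg). Urine collected at 0-4, 4-8 and 8-24 h, feces at 0-8 and 8-24 h, then both daily to 14 days; samples stored at -80 °C. Duplicate urine aliquots counted by liquid scintillation; homogenized feces combusted before counting.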

Cynomolgus monkey [17] = assay: AUC (0 to infinity) in female cynomolgus monkey plasma treated with [14C]sunitinib at 6 mg/kg, po administered as single dose by LC/MS/MS analysis; type: ADME, organism-based, Macaca fascicularis; parameters: time infinity, dose 6 mg/kg, dosed compound name [14C]Sunitinib, route oral; conditions: in vivo
Summary of the method: (§5)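 Cynomolgus monkeys of both sexes received one oral gavage of [14C]sunitinib L-malate at 6 mg/kg (37 µCi/kg). Femoral-vein blood was taken into heparin from 0.5 to 336 h. Plasma was kept cold and protected from light, then stored at -80 °C. Total radioactivity was by scintillation counting and sunitinib by methanol-extraction LC-MS-MS. Cmax was from raw data, t½ from the log-linear terminal slope, AUC(0-∞) by linear trapezoidal rule.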

Homo sapiens [18] = assay: Cmax in human plasma treated with [14C]sunitinib at 50 mg, po administered as single dose by LC/MS/MS analysis; type: ADME, organism-based; parameters: dose 50 mg, route oral, dosed compound name [14C]Sunitinib; conditions: in vivo; summary of the method: as §1
Cynomolgus monkey [19] = assay: Cmax in male cynomolgus monkey plasma treated with [14C]sunitinib at 6 mg/kg, po administered as single dose by LC/MS/MS analysis; type: ADME, organism-based, Macaca fascicularis; parameters: dose 6 mg/kg, dosed compound name [14C]Sunitinib, route oral; conditions: in vivo; summary of the method: as §5
Rattus norvegicus [20] = assay: Cmax in male Sprague-Dawley rat plasma treated with [14C]sunitinib at 15 mg/kg, po administered as single dose by LC/MS/MS analysis; type: ADME, organism-based; parameters: dose 15 mg/kg, dosed compound name [14C]Sunitinib, route oral; conditions: in vivo; summary of the method: as §3
Cynomolgus monkey [21] = assay: Cmax in female cynomolgus monkey plasma treated with [14C]sunitinib at 6 mg/kg, po administered as single dose by LC/MS/MS analysis; type: ADME, organism-based, Macaca fascicularis; parameters: dose 6 mg/kg, dosed compound name [14C]Sunitinib, route oral; conditions: in vivo; summary of the method: as §5
Cynomolgus monkey [22] = assay: AUC (0 to infinity) in male cynomolgus monkey plasma treated with [14C]sunitinib at 6 mg/kg, po administered as single dose by LC/MS/MS analysis; type: ADME, organism-based, Macaca fascicularis; parameters: time infinity, dose 6 mg/kg, dosed compound name [14C]Sunitinib, route oral; conditions: in vivo; summary of the method: as §5
[23] = Drug excretion in urine of female Sprague-Dawley rat treated with [14C]sunitinib at 5 mg/kg, iv administered as single dose by liquid scintillation counting; type: ADME, organism-based; parameters: dose 5 mg/kg, dosed compound name [14C]Sunitinib, route intravenous; conditions: in vivo
Summary of the method: (§6)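 Five female rats given a single tail-vein bolus of [14C]sunitinib L-malate, 5 mg/kg free base equivalents (50 µCi/kg). Urine and feces collected over 0-72 h into dry-ice cooled containers. Urine counted directly by liquid scintillation; feces homogenized and combusted in oxygen before counting. Expired air also monitored.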

Rattus norvegicus [24] = assay: AUC (0 to infinity) in male Sprague-Dawley rat plasma treated with [14C]sunitinib at 15 mg/kg, po administered as single dose by LC/MS/MS analysis; type: ADME, organism-based; parameters: time infinity, dose 15 mg/kg, dosed compound name [14C]Sunitinib, route oral; conditions: in vivo; summary of the method: as §3
Homo sapiens [25] = assay: Tmax in human plasma treated with [14C]sunitinib at 50 mg, po administered as single dose by LC/MS/MS analysis; type: ADME, organism-based; parameters: dosed compound name [14C]Sunitinib; conditions: in vivo
[26] = Drug excretion in feces of female Sprague-Dawley rat treated with [14C]sunitinib at 15 mg/kg, po administered as single dose by liquid scintillation counting; type: ADME, organism-based; parameters: dose 15 mg/kg, dosed compound name [14C]Sunitinib, route oral; conditions: in vivo; summary of the method: as §2
[27] = Drug excretion in feces of female Sprague-Dawley rat treated with [14C]sunitinib at 5 mg/kg, iv administered as single dose by liquid scintillation counting; type: ADME, organism-based; parameters: dose 5 mg/kg, dosed compound name [14C]Sunitinib, route intravenous; conditions: in vivo; summary of the method: as §6
Cynomolgus monkey [28] = assay: Tmax in male cynomolgus monkey plasma treated with [14C]sunitinib at 6 mg/kg, po administered as single dose by LC/MS/MS analysis; type: ADME, organism-based, Macaca fascicularis; parameters: dose 6 mg/kg, dosed compound name [14C]Sunitinib, route oral; conditions: in vivo
Homo sapiens [29] = assay: Terminal half life in human plasma treated with [14C]sunitinib at 50 mg, po administered as single dose by LC/MS/MS analysis; type: ADME, organism-based; parameters: dosed compound name [14C]Sunitinib; conditions: in vivo
Rattus norvegicus [30] = assay: Tmax in male Sprague-Dawley rat plasma treated with [14C]sunitinib at 15 mg/kg, po administered as single dose by LC/MS/MS analysis; type: ADME, organism-based; parameters: dose 15 mg/kg, dosed compound name [14C]Sunitinib, route oral; conditions: in vivo
[31] = Drug excretion in feces of human treated with [14C]sunitinib at 50 mg, po administered as single dose by liquid scintillation counting; conditions: in vivo
[32] = Drug excretion in urine of male cynomolgus monkey treated with [14C]sunitinib at 6 mg/kg, po administered as single dose by liquid scintillation counting; type: ADME, organism-based, Macaca fascicularis; parameters: dose 6 mg/kg, dosed compound name [14C]Sunitinib, route oral; conditions: in vivo; summary of the method: as §4
Rattus norvegicus [33] = assay: Cmax in female Sprague-Dawley rat plasma treated with [14C]sunitinib at 15 mg/kg, po administered as single dose by LC/MS/MS analysis; type: ADME, organism-based; parameters: dose 15 mg/kg, dosed compound name [14C]Sunitinib, route oral; conditions: in vivo; summary of the method: as §3
Cynomolgus monkey [34] = assay: Terminal half life in male cynomolgus monkey plasma treated with [14C]sunitinib at 6 mg/kg, po administered as single dose by LC/MS/MS analysis; type: ADME, organism-based, Macaca fascicularis; parameters: dose 6 mg/kg, dosed compound name [14C]Sunitinib, route oral; conditions: in vivo
Rattus norvegicus [35] = assay: Apparent terminal half life in male Sprague-Dawley rat plasma treated with [14C]sunitinib at 15 mg/kg, po administered as single dose by LC/MS/MS analysis; type: ADME, organism-based; parameters: dose 15 mg/kg, dosed compound name [14C]Sunitinib, route oral; conditions: in vivo; summary of the method: as §3
[36] = Drug excretion in feces of male cynomolgus monkey treated with [14C]sunitinib at 6 mg/kg, po administered as single dose by liquid scintillation counting; type: ADME, organism-based, Macaca fascicularis; parameters: dose 6 mg/kg, dosed compound name [14C]Sunitinib, route oral; conditions: in vivo; summary of the method: as §4
[37] = Drug excretion in feces of female cynomolgus monkey treated with [14C]sunitinib at 6 mg/kg, po administered as single dose by liquid scintillation counting; type: ADME, organism-based, Macaca fascicularis; parameters: dose 6 mg/kg, dosed compound name [14C]Sunitinib, route oral; conditions: in vivo; summary of the method: as §4

## CCNCCNC(=O)c1c(C)[nH]c(/C=C2\C(=O)Nc3ccc(F)cc32)c1C
Homo sapiens [1]
  AUC: 592.6 ng·h/mL
[2]
  Compound recovery: 1.7%
Cynomolgus monkey [3]
  beta t1/2: 19 h
[4]
  Retention_time: 2.5 min
Rattus norvegicus [5]
  Cmax: 450 ng/mL
[6]
  Compound recovery: 6.9%
Rattus norvegicus [7]
  AUC: 37225 ng·h/mL
Rattus norvegicus [8]
  t1/2 lambda z: 9 h
Cynomolgus monkey [9]
  Tmax: 7 h
[10]
  Compound recovery: 21%
Rattus norvegicus [11]
  AUC: 6724 ng·h/mL
Rattus norvegicus [12]
  Tmax: 7 h
Rattus norvegicus [13]
  Tmax: 3 h
Rattus norvegicus [14]
  t1/2 lambda z: 8.4 h
[15]
  Compound recovery: 1.4%
[16]
  Compound recovery: 1.4%
Cynomolgus monkey [17]
  AUC: 1272 ng·h/mL
Homo sapiens [18]
  Cmax: 6.2 ng/mL
Cynomolgus monkey [19]
  Cmax: 67 ng/mL
Rattus norvegicus [20]
  Cmax: 4561 ng/mL
Cynomolgus monkey [21]
  Cmax: 54 ng/mL
Cynomolgus monkey [22]
  AUC: 1383 ng·h/mL
[23]
  Compound recovery: 0.5%
Rattus norvegicus [24]
  AUC: 68854 ng·h/mL
Homo sapiens [25]
  Tmax: 6.7 h
[26]
  Compound recovery: 32.1%
[27]
  Compound recovery: 18.5%
Cynomolgus monkey [28]
  Tmax: 8 h
Homo sapiens [29]
  beta t1/2: 93.2 h
Rattus norvegicus [30]
  Tmax: 6 h
[31]
  Compound recovery: 25%
[32]
  Compound recovery: 1.1%
Rattus norvegicus [33]
  Cmax: 1412 ng/mL
Cynomolgus monkey [34]
  beta t1/2: 19 h
Rattus norvegicus [35]
  t1/2 lambda z: 7.1 h

## CCN(CC)CCNC(=O)c1c(C)[nH]c(/C=C2\C(=O)Nc3ccc(O)cc32)c1C
[36]
  Compound recovery: 6.3%
[10]
  Compound recovery: 4.3%
[26]
  Compound recovery: 3.5%
[27]
  Compound recovery: 6.1%
[37]
  Compound recovery: 5.9%
